NR1D1 modulator = modulators of Rev-erb alpha DNA binding, primary screen, biochemical, FITC-DNA, fluorescence polarization, uHTS; Rev-erbα–FITC-DNA binding, 90 min; activity, % at 10 µM; 0.79% of 370,000 active; AID 1259318, 2017;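 active = activity above about 14%, limit read from the data; passing the limit was not always enough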;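 note: 0% = DMSO wells with 35 nM protein and 100% = DMSO wells with 750 nM protein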
VLA-4 inh = inhibition in human VLA-4 binding assay, primary screen, VLA-4 allosteric modulator project, MLPCN library, flow cytometry, VLA-4 expressing cells. Integrin alpha-4 (Homo sapiens), P13612. ligand binding flow cytometry. inhibition, % (about 7 µM as worked out from the volumes in the protocol). 0.2% of 330,000 active; in the data active = inhibition above about 50%
Target sequence (P13612 whole entry, looked up): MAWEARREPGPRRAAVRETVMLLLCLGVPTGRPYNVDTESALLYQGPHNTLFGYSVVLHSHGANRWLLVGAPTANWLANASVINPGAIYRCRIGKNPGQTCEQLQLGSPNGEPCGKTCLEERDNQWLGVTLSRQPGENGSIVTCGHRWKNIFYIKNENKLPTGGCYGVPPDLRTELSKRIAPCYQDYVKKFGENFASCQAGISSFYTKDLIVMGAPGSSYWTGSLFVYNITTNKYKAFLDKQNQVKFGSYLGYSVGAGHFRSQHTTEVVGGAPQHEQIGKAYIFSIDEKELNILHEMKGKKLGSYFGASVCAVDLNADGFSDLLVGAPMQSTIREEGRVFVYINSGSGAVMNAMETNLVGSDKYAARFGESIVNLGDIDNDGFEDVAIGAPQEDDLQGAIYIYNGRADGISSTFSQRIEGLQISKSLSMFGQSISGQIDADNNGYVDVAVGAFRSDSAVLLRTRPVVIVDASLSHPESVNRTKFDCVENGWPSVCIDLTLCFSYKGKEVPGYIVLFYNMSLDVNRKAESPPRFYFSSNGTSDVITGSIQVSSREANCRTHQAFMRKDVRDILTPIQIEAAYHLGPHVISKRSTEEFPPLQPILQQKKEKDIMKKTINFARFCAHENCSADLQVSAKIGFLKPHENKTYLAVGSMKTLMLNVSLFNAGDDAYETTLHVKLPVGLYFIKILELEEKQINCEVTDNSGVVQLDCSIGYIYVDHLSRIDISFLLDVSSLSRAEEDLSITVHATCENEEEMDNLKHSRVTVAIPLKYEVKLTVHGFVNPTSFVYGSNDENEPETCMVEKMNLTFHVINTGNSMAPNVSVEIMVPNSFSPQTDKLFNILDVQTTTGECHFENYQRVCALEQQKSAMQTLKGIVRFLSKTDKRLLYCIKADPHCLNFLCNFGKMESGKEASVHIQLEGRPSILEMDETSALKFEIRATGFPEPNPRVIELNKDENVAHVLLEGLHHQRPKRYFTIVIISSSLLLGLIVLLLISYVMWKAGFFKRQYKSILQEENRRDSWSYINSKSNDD
NR2E3 ag-1 = NR2E3 agonists in two-hybrid cells, primary screen, cell-based, luminescence, CHO-S, Gal4-NCOR/VP16-NR2E3; 0.35% of 360,000 active; luciferase; inhibition of corepressor binding, % at 3.98 µM;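 active = inhibition above the mean of all tested compounds plus 3 SD, cut at about 70% in these data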;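 note: 0% = DMSO with NR2E3 transfected cells and 100% = cells lacking NR2E3 construct; higher means lower luciferase signal from less NR2E3 corepressor binding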
PG9 binder = binders of HIV-1 gp120 antibody PG9, primary screen, biochemical, TR-FRET; HIV-1 gp120 / PG9 antibody interaction; 0.43% of 360,000 active; TR-FRET gp120-PG9 antibody binding; inhibition, % at 6.7 µM; AID 624416, 2012; in the data active = inhibition above about 8.5%
NR2E3 ag-2 = inhibitors of NR2E3-RetCOR corepressor binding, primary screen, NR2E3 agonist project, biochemical, TR-FRET, GST-NR2E3, biotin-RetCOR. Photoreceptor-specific nuclear receptor (Homo sapiens), Q9Y5X4. 1536-well. inhibition of corepressor binding, % at 4.78 µM. 0.12% of 320,000 active;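 active = percent inhibition above the cutoff of mean plus 3 SD of all tested compounds, set per screening campaign, cut at about 20% in these data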;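 note: 0% = DMSO wells and 100% = biotin wells as full block of FRET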
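Assay system: NR2E3–RetCOR corepressor complex. Quantity: 1.35 nM GST-NR2E3. Buffer or medium: pH 7.5 Tris-based buffer. Reagent: biotinylated RetCOR corepressor at 7 nM final. Schedule: 5 h at 4 °C. Detection: TR-FRET, emission read at 617 and 671 nm. Replicates: one well per compound, singlicate testing.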
VLA-4 allo CP = retest of VLA-4 allosteric modulators, confirmation, cell-based, cherry-picked plates, U937, HUTS-21 LIBS antibody; AID 2813, 2010; 2% of 1,300 active; inhibition, % at 6.7 µM; U937 cells, HUTS-21 LIBS mAb binding, flow cytometry; LDV ligand present at threefold Kd; shares compounds with VLA-4 inh; in the data active = inhibition above about 40%;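 note: 0% = ligand without compound and 100% = no ligand background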
NR2E3 ag conf = NR2E3 agonist confirmation in cells, cell-based, luminescence, CHO-S two-hybrid. inhibition, % at 3.98 µM. shares compounds with NR2E3 ag-1. AID 624378, 2012. CHO-S mammalian two-hybrid NR2E3-NCOR, luciferase luminescence. 51% of 2,300 active;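 active = average inhibition above a cutoff equal to the mean inhibition of all tested compounds plus one SD, cut at about 70% in these data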;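 note: 0% = DMSO in NR2E3 cells and 100% = DMSO in cells lacking NR2E3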
GAL4-VP16 luc = GAL4-VP16 reporter modulators, confirmation, counter-screen for NR2E3 agonist project, cell-based, luminescence, CHO-S, high throughput; CHO-S GAL4-VP16 luciferase reporter; shares compounds with NR2E3 ag-1; inhibition, % at 3.98 µM; 29% of 2,300 active; AID 624379, 2012;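 active = mean inhibition above a cutoff equal to the average over all tested compounds plus one standard deviation, cut at about 70% in these data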;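 note: luciferase from a UAS reporter driven by GAL4-VP16 transactivation; 0% = DMSO with VP16-transfected cells and 100% = DMSO with cells lacking VP16; higher means less reporter light so more repression of VP16 activity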
The depositor's hits bear a star; nt = no result shown. Most compounds without a hit are left out; they make up all but 1.6% or so of the library.

SMILES	NR1D1 modulator	VLA-4 inh	NR2E3 ag-1	PG9 binder	NR2E3 ag-2	VLA-4 allo CP	others
CCC1CCCN1Cn1cnc2c([nH]c3ccc(OC)cc32)c1=O (centres undefined)	3	4	-20	0	6	-13
COC(=O)c1ccncc1C(=O)Nc1ccc(Oc2ncc(C(F)(F)F)cc2Cl)cc1	-5	50*	-22	-1	4	-19
Cc1ccc(-c2nc(CSCC(=O)N3CCCC3)c(C)o2)cc1	-4	-1	-3	0	-3	nt
Cc1ccc(C(=O)N/N=c2\sc3ccccc3n2C)cc1	2	49	-16	-4	-3	-7
CCN1C(=O)C2(C(C(=O)c3ccc(C)o3)=C(O)C(=O)N2CCCN2CCOCC2)c2ccccc21 (centres undefined)	-1	13	-14	1	7	nt
CCOc1ccc(CN(CCO)CCO)cc1[N+](=O)[O-]	-3	90*	-31	0	5	2
CCC(=NNC(=O)c1cccc(S(=O)(=O)N2CCOCC2)c1)c1ccccc1	0	50*	-17	0	nt	6
COc1ccc(C(=O)Nc2ccccc2C(=O)NC(Cc2ccc(O)cc2)C(=O)NNC(=O)c2ccncc2)cc1 (centres undefined)	1	56*	-2	-2	-1	1
C[C@H]1[C@@H](N(C)CC2CCCCC2)CC[C@@]23CCCN2C(=O)CCC[C@@H]13	3	nt	nt	nt	nt	nt
Cc1ccccc1C(=O)N1CCN(c2ccc(NC(=O)CSc3ccc(Cl)cc3)cc2)CC1	3	8	57	0	1	nt	NR2E3 ag conf=59;GAL4-VP16 luc=66
COc1ccccc1-c1nc2cc(Cl)ccc2c(=O)n1O	1	-6	-4	0	1	nt
N#CCC[C@H]1CC[C@]2(CCCN(Cc3cccc4ccccc34)C2)O1	3	nt	nt	nt	nt	nt
COc1cccc(CNC(=O)Nc2cccs2)c1	2	92*	-29	-2	1	-1
O=S(=O)(c1cccc(S(=O)(=O)N2CCCC2)c1)N1CCCCC1	-4	-2	-16	-1	5	nt
COCC1CCN(C(=O)c2cc(COc3ccc(F)cc3Cl)on2)C1 (centres undefined)	-1	nt	-77	0	nt	nt
COc1ccc(-c2ccc3nnc(SCC(=O)N4CCCC4)n3n2)cc1	-3	6	2	1	0	nt
N#C/C(=C\c1ccc(-c2ccccc2C(=O)O)o1)c1nc2ccccc2[nH]1	13	10	12	-24	-11	nt
COc1cc(OC)cc(-c2sc3ccc(OC)cc3c2-c2ccc(OCCN3CCCCC3)cc2)c1	nt	nt	-2	nt	nt	0
Nc1ncnc2c1ncn2[C@@H]1O[C@H](CO)[C@H](O)C1O (some centres undefined)	3	nt	nt	nt	nt	nt
CCNc1nc(NCC)nc(-n2nc(C)cc2C)n1	-1	15	55	1	1	0	NR2E3 ag conf=-5;GAL4-VP16 luc=-8
CCCn1c(CN(C)Cc2ccccc2)nc2c1c(=O)n(C)c(=O)n2C	-5	20	21	1	0	nt
Cc1cc(NC2CCCC2)n2ncc(-c3ccccc3)c2n1	3	8	56	1	-1	nt	NR2E3 ag conf=21;GAL4-VP16 luc=-67
COc1ccc(-c2sc3cc4c(cc3c2-c2ccc(OCCN3CCCCC3)cc2)OCO4)cc1	nt	nt	-22	nt	nt	0
Cc1ccc(NC(=O)C(C)c2ccc(-c3ccccc3)c(F)c2)cc1 (centres undefined)	3	88*	74*	-1	0	-1	NR2E3 ag conf=89*;GAL4-VP16 luc=77*
NS(=O)(=O)c1cccc(NC(=O)CCN2C(=O)C3CCCCC3C2=O)c1 (centres undefined)	-4	53*	-14	-2	0	-5
SMILES	NR1D1 modulator	VLA-4 inh	NR2E3 ag-1	PG9 binder	NR2E3 ag-2	VLA-4 allo CP	others
Cc1ccc(C)c(NC(=O)c2cc(S(=O)(=O)N3CCCCC3)ccc2N2CCOCC2)c1	4	51*	-11	0	3	4
CCn1cc(C(=O)N[C@@H](CCSC)C(=O)NCCCO)c(=O)c2cc3c(cc21)OCO3	2	40	-2	-2	-1	4
CCC(C)[C@H]1CNC(=O)C(=O)N1CCCc1cc(OC)c(OC)c(OC)c1 (some centres undefined)	-1	12	-4	-1	0	10
COc1ccc(OC)c(C(=O)COC(=O)CNC(=O)C2CCCCC2)c1	2	60*	7	1	2	-8
COc1cccc(C2CC(=O)Nc3cc(OC)c(OC)cc32)c1 (centres undefined)	-1	4	-15	0	nt	1
COC(=O)c1cc2c(=O)c3ccccc3oc2nc1C	-3	-7	-99	1	nt	nt
O=C(CSc1nc2ccccc2c(=O)[nH]1)Nc1ccc(N2CCOCC2)c(Cl)c1	3	-6	49	-2	5	nt	NR2E3 ag conf=27;GAL4-VP16 luc=46
O=C1NC[C@H](c2ccccc2)OC(=O)[C@@H](Cc2ccc(F)cc2)CC/C=C/C[C@H]1CC(=O)N(CCO)Cc1ccccc1	-3	-11	49	-2	nt	nt	NR2E3 ag conf=37;GAL4-VP16 luc=31
CC1CCCN(C(=O)c2ccc3c(c2)OCCO3)C1 (centres undefined)	3	50*	-62	-2	3	-6
Cc1ccc(NS(=O)(=O)c2ccc(-c3cnc(C4CC4)o3)cc2)c(C)c1	7	55*	79*	0	2	47*	NR2E3 ag conf=56;GAL4-VP16 luc=34
CCC1SC(C)C/C(=N/NC(N)=O)C1C (centres undefined)	-3	4	5	-2	3	nt
COc1cccc(CNC(=O)Cn2c(=O)oc3ccccc32)c1OC	-4	38	-1	1	2	-5
C[C@H](CCC(=O)O)[C@H]1CCC2C3C(=O)CC4CC(=O)CC[C@]4(C)C3CC(=O)[C@@]21C (some centres undefined)	6	nt	nt	nt	nt	nt
O=C(CCc1nc2ccccc2s1)OCC(=O)c1ccccc1	-2	42	-30	-1	6	-12
O=C(c1ccco1)N1CCC(Oc2cccnc2)CC1	-4	nt	nt	nt	nt	nt
COc1ccc(-c2cc(C3CCN(c4ccc(C(C)=O)cc4[N+](=O)[O-])CC3)[nH]n2)cc1	3	59*	73*	-2	0	16
O=C(O)c1ccccc1C(=O)Nc1ccc(Oc2cccc3ccccc23)cc1	-7	nt	67	-1	nt	nt	NR2E3 ag conf=-16;GAL4-VP16 luc=23
